Screens: PubChem, several laboratories
Biofilm kill mix – clotrimazole potentiators killing C. albicans biofilm, primary screen, 4-compound mixtures; C. albicans biofilm persisters + clotrimazole, fluorescence viability; primary screen in compound mixtures of four per well; hit rate 0.02% among 120,000; inhibition, % at 7.6 µM; AID 1242, 2008;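 active means inhibition above 30.3% in the primary screen of four-compound pools, then above 30% when the compound was retested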;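 further: compounds exposed to preformed 24 h biofilms for 48 h; 0% = untreated biofilm control and 100% = clotrimazole plus chlorhexidine kill blank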
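Incubation: 24 h biofilm formation, then 48 h compound exposure, 37 °C | Material: C. albicans biofilms | Buffer or medium: RPMI/MOPS medium, pH 7.0 | Measured by: 2-h Alamar Blue fluorescence, 535/590 nm excitation/emission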
S1P4 agonist – S1P4 receptor agonists, primary screen, cell-based; activation, % at 4.98 µM; S1P4-expressing cell line, agonist reporter assay; hit rate 0.35% among 220,000; Sphingosine 1-phosphate receptor 4 (Homo sapiens), O95977; in the data active means activation above about 11%;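 further: 0% = DMSO vehicle and 100% = reference agonist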
Rad51 HR inh – human RAD51 strand exchange inhibitors, primary screen, biochemical, fluorescence. DNA repair protein RAD51 homolog 1 (Homo sapiens), Q06609. hRad51 DNA strand exchange, fluorescence dequenching. inhibition, % at 10 µM. hit rate 0.085% among 200,000;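 active means inhibition above 40% at the single screening dose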;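 further: 0% = DMSO control wells and 100% = blanks with heterologous ssDNA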
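Read-out basis: percent inhibition relative to plate controls and blanks / Assay system: human Rad51 nucleoprotein filaments preassembled on unlabelled ssDNA / Timing: filaments 15 min 37 °C, then compound 30 min / Control set: per-plate controls and blanks / Technique: fluorescence dequenching at 485/520 nm / Compound: 10 µM final, single point / Also added: Fluorescein- and BHQ1-tagged 47-mer duplex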
S1P4 antagonist – S1P4 receptor antagonists, primary screen, cell-based. hit rate 0.26% among 220,000. Sphingosine 1-phosphate receptor 4 (Homo sapiens), O95977. S1P4-expressing cells, antagonist mode, reporter read-out. AID 1510, 2009. inhibition, % at 4.98 µM; in the data active means inhibition above about 29%;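 further: 0% = wells stimulated with agonist and 100% = vehicle wells without agonist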
S1P3 antagonist – S1P3 receptor antagonists, primary screen, cell-based; Sphingosine 1-phosphate receptor 3 (Homo sapiens), Q99500; CHO S1P3 NFAT-BLA reporter, FRET fluorescence, antagonist mode; inhibition, % at 4.98 µM; hit rate 0.27% among 170,000; AID 485, 2006;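 active means inhibition above the plate cutoff, the mean inhibition of test wells on that plate plus 3 SD, cut at about 28% in these data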;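 further: cells challenged with S1P at its EC80 of 0.8 µM; blue over green emission ratio from cleaved BLA substrate after 4 h stimulation; 0% = S1P-stimulated wells and 100% = unstimulated DMSO-only wells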
Target sequence (Q99500 whole entry, looked up): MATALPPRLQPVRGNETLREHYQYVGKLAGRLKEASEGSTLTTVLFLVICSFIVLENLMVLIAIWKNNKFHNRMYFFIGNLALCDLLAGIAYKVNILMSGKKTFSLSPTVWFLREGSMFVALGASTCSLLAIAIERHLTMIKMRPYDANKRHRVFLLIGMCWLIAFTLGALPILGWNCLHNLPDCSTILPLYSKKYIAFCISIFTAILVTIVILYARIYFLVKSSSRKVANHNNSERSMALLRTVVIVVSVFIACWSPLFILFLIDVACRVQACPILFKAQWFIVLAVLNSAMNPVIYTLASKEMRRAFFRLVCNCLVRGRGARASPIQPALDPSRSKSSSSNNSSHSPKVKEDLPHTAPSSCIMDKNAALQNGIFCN
HMGR II inh – inhibitors of E. faecalis class II HMGR, primary screen, biochemical, Enterococcus faecalis | inhibition, % at 10 µM | hit rate 0.41% among 190,000 | purified E. faecalis HMGR, NADPH absorbance 340 nm kinetic | AID 1066, 2008;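 active means inhibition above a set limit, the median over all tested compounds plus 3 SD, cut at about 9.5% in these data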;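 further: enzyme runs in reverse so mevalonate oxidation gives rising NADPH absorbance; 0% = complete reaction with DMSO and 100% = background rate lacking mevalonate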
S1P4 antag cf – S1P4 receptor antagonists, human, confirmation, cell-based. shares compounds with S1P4 antagonist. S1P4-expressing cell line, antagonist mode, reporter read-out. inhibition, % at 4.98 µM. hit rate 71% among 520. AID 1524, 2009; in the data active means inhibition above about 30%
S1P1 antag – S1P1 receptor antagonists, human, counter-screen for S1P4 antagonist project, cell-based; inhibition, % at 4.98 µM; shares compounds with S1P4 antagonist; cell-based S1P1 antagonist counterscreen, inhibition; hit rate 37% among 520; in the data active means inhibition above about 40%;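 further: receptor stimulated with S1P near its EC80; 0% = agonist stimulated wells and 100% = vehicle only wells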
Target sequence (P21453 whole entry, looked up): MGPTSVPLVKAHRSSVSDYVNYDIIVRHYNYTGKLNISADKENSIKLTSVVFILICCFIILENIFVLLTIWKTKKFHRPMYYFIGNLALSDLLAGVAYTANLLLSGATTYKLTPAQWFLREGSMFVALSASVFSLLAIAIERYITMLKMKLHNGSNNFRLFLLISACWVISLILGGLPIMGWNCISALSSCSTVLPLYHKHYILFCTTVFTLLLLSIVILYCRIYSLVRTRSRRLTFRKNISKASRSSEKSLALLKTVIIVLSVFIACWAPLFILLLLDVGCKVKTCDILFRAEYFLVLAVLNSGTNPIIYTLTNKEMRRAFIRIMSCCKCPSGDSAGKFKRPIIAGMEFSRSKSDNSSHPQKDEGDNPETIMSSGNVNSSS
* marks the source's active call; other numbers are inactive results; nt = not tested or not shown. An excerpt weighted towards active compounds, which were near 1.2% of everything screened.

SMILES	Biofilm kill mix	S1P4 agonist	Rad51 HR inh	S1P4 antagonist	S1P3 antagonist	HMGR II inh	S1P4 antag cf	S1P1 antag
Cc1ccc2oc(=O)n(CCCOc3ccccc3)c2c1	nt	-0.4	-6.6	34.1*	40.4	-1.3	10.9	10.6
COc1cc2c(cc1OC)-c1cc(N3CCCCCC3)nc(=O)n1CC2	nt	-2.4	-2.8	-8.7	16.4	-1.8	nt	nt
COc1ccc(-c2cc(C#N)nc(Cl)n2)cc1	5.1	-1.8	-6.6	57.2*	-7.5	nt	97.4*	27.9
O=C(/C=C/c1ccccc1)CC(O)(c1ccccc1)C(F)(F)C(F)F (stereo not drawn)	nt	-3.1	3.0	58.5*	nt	-1.7	106.4*	33.2
O=C(Nc1nnc(-c2ccc3c(c2)CCCC3)o1)c1ccccc1	nt	2.2	5.3	30.9*	nt	-5.1	102.1*	95.7*
COc1ccc(/C=C/C(=O)c2cc(F)ccc2OC(=O)c2ccccc2OC)cc1OC	19.4	0.7	8.9	47.4*	25.6	-3.1	81.9*	98.9*
COC(=O)c1ccccc1NC(=O)C1CC(c2ccccc2O)=NO1 (stereo not drawn)	nt	-2.3	9.8	-14.3	-0.7	1.7	nt	nt
O=C(CC(SCc1ccco1)c1ccc(O)cc1)c1cccs1 (stereo not drawn)	nt	-1.2	-12.3	20.8	-1.6	1.2	nt	nt
Cc1cc(C)cc(NC(=O)N2CCCC2C(=O)Nc2ccc(-n3cnnn3)c(C)c2)c1 (stereo not drawn)	nt	0.4	4.9	-14.1	nt	-7.8	nt	nt
CCNc1nc2c(c(=O)[nH]c(=O)n2C)n1CC(C)C	nt	3.4	-5.2	-15.8	-9.6	-1.8	nt	nt
CC1CCN(CCCn2c(=S)[nH]c3ccccc3c2=O)CC1	nt	0.1	1.3	-14.1	13.9	-2.7	nt	nt
Cc1cccc(NC(=O)C2CCCN(C(=O)NC3CCCCC3)C2)c1C (stereo not drawn)	nt	0.2	1.9	35.8*	2.2	-2.8	-16.0	-9.7
COc1ccc(N2C(=O)CC(N3CCN(S(=O)(=O)c4ccc(Cl)cc4)CC3)C2=O)cc1 (stereo not drawn)	7.0	0.4	-6.7	30.0*	-10.4	9.6*	-7.3	-5.5
CC(C)(C)OC(=O)N[C@@H](Cc1ccccc1)c1nnc(SCC(=O)O)o1	nt	-0.3	2.8	17.5	-36.3	-2.7	nt	nt
O=C(CN1C(=O)c2ccccc2C1=O)Nc1nc(-c2cccc([N+](=O)[O-])c2)cs1	nt	0.0	nt	-4.2	nt	-3.0	nt	nt
Cc1ccccc1OCC(=O)NC(=S)Nc1ccc(N2CCOCC2)c(Cl)c1	nt	2.2	-5.5	-23.7	nt	0.6	nt	nt
Cc1ccc(NC(=O)CS(=O)CC(=O)Nc2ccc(N3CCOCC3)cc2)cc1Cl (stereo not drawn)	nt	-0.5	4.1	30.1*	-39.4	3.0	3.6	-4.3
O=C(CC(SCCO)c1ccc2c(c1)OCO2)c1cccs1 (stereo not drawn)	nt	-0.6	0.3	36.5*	-10.8	-4.6	28.5	-20.6
CCN(CC)C(=O)Cn1cc(SCC(=O)NCc2ccco2)c2ccccc21	8.8	1.7	2.1	-19.5	-9.8	6.3	nt	nt
CC(C)Cn1c([N+](=O)[O-])nc2c1c(=O)[nH]c(=O)n2C	30.9	-0.9	-2.3	29.1*	15.1	nt	23.7	16.2
O=[N+]([O-])c1ccc(N=Nc2c(Cl)cc(O)cc2Cl)cc1	14.7	0.6	28.4	30.9*	2.9	nt	67.3*	18.4
COc1ccc(CN(C(=O)/C=C/c2ccco2)C2CCS(=O)(=O)C2)cc1 (stereo not drawn)	6.8	1.7	-1.4	-20.4	-9.9	nt	nt	nt
O=C(Cn1ncc(Cl)c(Cl)c1=O)N1CCc2ccccc21	9.5	-5.1	-8.7	78.9*	-15.6	-2.0	118.1*	94.3*
Cc1cc(/C=C\c2ccccc2)nc2ccccc12	25.9	-2.3	-1.4	10.5	7.5	-7.5	nt	nt
CC1Cn2c(nnc2-c2cc3ccccc3cc2O)S1 (stereo not drawn)	nt	1.1	-6.1	33.7*	-1.6	-1.5	6.0	26.4
SMILES	Biofilm kill mix	S1P4 agonist	Rad51 HR inh	S1P4 antagonist	S1P3 antagonist	HMGR II inh	S1P4 antag cf	S1P1 antag
O=C(NCc1ccccn1)c1cn(Cc2ccccc2)nn1	nt	1.0	-5.2	12.9	9.5	-11.4	nt	nt
CC(C)(C)S(=O)(=O)/C(C#N)=N/Nc1ccc(Cl)cc1	12.2	-1.4	0.2	4.0	-13.0	3.2	nt	nt
CCC(=O)N1CCN(c2ccc(NC(=O)c3ccc([N+](=O)[O-])o3)cc2Cl)CC1	7.6	-1.1	nt	56.2*	-3.2	0.3	113.0*	43.8*
COc1ccc(C(=O)C(CN2CCOCC2)c2ccccc2)cc1 (stereo not drawn)	nt	-2.6	-2.2	45.0*	nt	2.8	30.6*	19.4
CCOC(=O)c1c(NC(=O)OC)sc(C(=O)N(C)C)c1C	nt	2.5	-10.5	44.2*	nt	1.0	-0.5	-2.8
N/C(=N/OC(=O)c1ccccc1Cl)c1ncc([N+](=O)[O-])s1	14.3	1.1	nt	33.7*	9.7	nt	27.7	38.3
Cc1ccc(NN2C(=O)C=C(c3ccccc3)C2=O)cc1	24.1	-0.1	-14.9	37.2*	14.7	-2.6	57.3*	36.3
CCCNC(=O)C1CNc2ccccc2O1 (stereo not drawn)	nt	0.0	-2.9	-6.6	nt	-1.4	nt	nt
CCOC(=O)Cc1csc(NC(=O)COc2ccccc2)n1	nt	0.9	nt	-10.1	2.8	-7.8	nt	nt
Cc1cccc(Oc2nc(-c3cccc([N+](=O)[O-])c3)nc3ccccc23)c1C	nt	1.1	-66.4	-13.2	nt	5.5	nt	nt
CO/N=C/CC(=O)c1cnc(-c2ccccc2)s1	0.2	-3.2	3.5	-6.7	-31.9	-1.9	nt	nt
Cc1ccccc1OCCN1C(=O)NC2(CCc3ccccc32)C1=O (stereo not drawn)	nt	-0.5	-4.4	35.9*	-3.8	-8.4	0.8	-11.4
COc1cc(NC(=O)c2c(F)cccc2F)c(Cl)cc1Cl	10.5	1.6	14.0	-16.0	-5.8	-0.8	nt	nt
CC1(C)C(=O)Nc2ccccc2N1C(=O)Cn1ncc(Cl)c(Cl)c1=O	8.3	0.2	-7.2	94.8*	-3.0	nt	86.7*	33.3
CC(NC1CCCC1)c1ccccc1 (stereo not drawn)	21.2	-1.1	1.9	4.6	-5.8	-1.1	nt	nt
COc1ccc(C2=NN(c3nc(C)cc(C)n3)C(=O)C2)cc1	0.7	1.8	-0.8	-15.4	13.7	-4.2	nt	nt
O=C1CN(C(=O)CN2CCOCC2)C(c2ccccc2)c2cc(Br)ccc2N1 (stereo not drawn)	nt	-0.8	-3.6	-21.4	-11.1	-1.7	nt	nt
